Source: ChEMBL document CHEMBL4425087, “Antibacterial Azaphilones from an Endophytic Fungus, Colletotrichum sp. BS4” (2016)
In brackets after ≈: the same amount, converted by molar mass. Activity calls are given as the source filed them. The calls are words filed in the database; no cut-off is given here.

Key:
THP-1 [1] = test: Cytotoxicity against human THP1 cells assessed as reduction in cell survival by measuring inhibition of intracellular ATP level at 0.01 to 100 uM after 48 hrs by ATPlite assay; type: functional, cell-based
Outline: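 THP-1 human acute monocytic leukemia cells, in vitro. ATPlite luminescence measures depletion of cytoplasmic ATP.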

Pseudomonas aeruginosa = test: Antibacterial activity against Pseudomonas aeruginosa DSM 22644 incubated for 24 hrs by disk diffusion method; type: functional
Outline: (§1)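 Standard control strains from the DSMZ collection (Braunschweig): E. coli and B. subtilis as common environmental strains, and S. aureus and P. aeruginosa as human pathogenic clinical strains. Run by the authors' previously described procedure.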

Staphylococcus aureus = test: Antibacterial activity against Staphylococcus aureus DSM 799 incubated for 24 hrs by disk diffusion method; type: functional; outline: as §1
Escherichia coli = test: Antibacterial activity against Escherichia coli DSM 1116 incubated for 24 hrs by disk diffusion method; type: functional; outline: as §1
Bacillus subtilis = test: Antibacterial activity against Bacillus subtilis DSM 1088 incubated for 24 hrs by disk diffusion method; type: functional; outline: as §1
THP-1 [2] = test: Cytotoxicity against human THP1 cells assessed as reduction in cell survival by measuring inhibition of mitochondrial metabolic activity at 0.01 to 100 uM after 48 hrs by resazurin assay; type: functional, cell-based
Outline: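 Human acute monocytic leukemia THP-1 cells, in vitro. Resazurin-based read-out measures inhibition of mitochondrial metabolic activity.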

Brevibacillus brevis = test: Antibacterial activity against Bacillus brevis by disk diffusion method; type: functional
Bacillus spizizenii = test: Antibacterial activity against Bacillus subtilis ATCC 6633 by disk diffusion method; type: functional

In the case of CC[C@H](C)C(=O)[C@@H]1C(=O)O[C@@]2(C)C(=O)C=C3C=C(C)OC=C3[C@@H]12, the Activity (THP-1 [1]) is reported as “inactive”, the MIC (Pseudomonas aeruginosa; DSM 22644, 24 h) is reported as > 10 µg/mL and the MIC (Staphylococcus aureus; DSM 799, 24 h) is reported as 5 µg/mL (≈ 15.8 µM). For the same compound, the MIC (Escherichia coli; DSM 1116, 24 h) was > 10 µg/mL, the MIC (Bacillus subtilis; DSM 1088, 24 h) was > 10 µg/mL and the Activity (THP-1 [2]) was “inactive”.

Work on GENTAMICIN yielded an MIC (Pseudomonas aeruginosa) of 1 µg/mL, an MIC (Staphylococcus aureus) of 1 µg/mL and an MIC (Escherichia coli) of 1 µg/mL. It also gave an MIC (Bacillus subtilis) of 1 µg/mL.

CCCCCCCCCCCCCCCCCC[C@H](C)C(=O)C1=C2C3=COC(C)=CC3=CC(=O)[C@]2(C)OC1=O was tested, and the MIC (Brevibacillus brevis) was 5 µg/mL (≈ 9.28 µM) and the MIC (Bacillus spizizenii) was 5 µg/mL (≈ 9.28 µM).

In the case of CC[C@H](C)C(=O)[C@H]1C(=O)O[C@@]2(C)C(=O)C=C3C=C(C)OC[C@H]3[C@H]12, the Activity (THP-1 [1]) is reported as “inactive”, the MIC (Pseudomonas aeruginosa; DSM 22644, 24 h) is reported as > 10 µg/mL and the MIC (Staphylococcus aureus; DSM 799, 24 h) is reported as > 10 µg/mL. For the same compound, the MIC (Escherichia coli; DSM 1116, 24 h) was 5 µg/mL (≈ 15.7 µM), the MIC (Bacillus subtilis; DSM 1088, 24 h) was > 10 µg/mL and the Activity (THP-1 [2]) was “inactive”.

Work on CN[C@@H]1[C@H](O[C@H]2[C@H](O[C@H]3[C@H](O)[C@@H](O)[C@H](N=C(N)N)[C@@H](O)[C@@H]3N=C(N)N)O[C@@H](C)[C@]2(O)C=O)O[C@@H](CO)[C@H](O)[C@H]1O [STREPTOMYCIN] yielded an MIC (Pseudomonas aeruginosa; DSM 22644, 24 h) of 10 µg/mL (≈ 17.2 µM), an MIC (Staphylococcus aureus; DSM 799, 24 h) of 5 µg/mL (≈ 8.6 µM) and an MIC (Escherichia coli; DSM 1116, 24 h) of 1 µg/mL (≈ 1.72 µM). For the same compound, the MIC (Bacillus subtilis; DSM 1088, 24 h) was 5 µg/mL (≈ 8.6 µM).

CC[C@H](C)C1=C2C(=O)O[C@@]3(C)C(=O)C=C4C=C(C)O[C@@H](O1)[C@@]4(O)[C@@]23O was tested, and the Activity (THP-1 [1]) was “inactive”, the MIC (Pseudomonas aeruginosa; DSM 22644, 24 h) was > 10 µg/mL and the MIC (Staphylococcus aureus; DSM 799, 24 h) was > 10 µg/mL. The MIC (Escherichia coli; DSM 1116, 24 h) was 1 µg/mL (≈ 2.87 µM), the MIC (Bacillus subtilis; DSM 1088, 24 h) was 0.1 µg/mL (≈ 0.287 µM) and the Activity (THP-1 [2]) was “inactive”.

For CC[C@H](C)C(=O)[C@H]1C(=O)O[C@@]2(C)C(=O)C=C3C=C(C)OC=C3[C@H]12 [CHERMESINONE B], the Activity (THP-1 [1]) was “inactive”, the MIC (Pseudomonas aeruginosa; DSM 22644, 24 h) was > 10 µg/mL and the MIC (Staphylococcus aureus; DSM 799, 24 h) was > 10 µg/mL. The MIC (Escherichia coli; DSM 1116, 24 h) was > 10 µg/mL, the MIC (Bacillus subtilis; DSM 1088, 24 h) was > 10 µg/mL and the Activity (THP-1 [2]) was “inactive”.
